Screening data (PubChem BioAssay)
Sampled rows, rich in hits. Any-hit rate of the full collection: about 2.6%.
OX1R antag-1 = antagonists of human orexin 1 receptor. O43613. CHO/OX1R cells, Fluo-8 calcium fluorescence, orexin A. inhibition, % at 5 µM. hit rate 0.43% among 330,000;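 active = inhibition above its plate's threshold, mean inhibition of all tested compounds on the plate plus 3 SD, cut at about 37% in these data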;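 note: 0% = orexin A challenge wells and 100% = SB-334867-A antagonist wells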
OXTR agonist = agonists of human oxytocin receptor; P30559; CHO-OTR cells, Fluo-8 calcium fluorescence; normalized: DMSO 0%, oxytocin 100%; activation, % at 3 µM; hit rate 0.32% among 320,000; AID 2435;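 active = activation above the mean of all tested compounds plus 3 SD, cutoff set per screening run, cut at about 20% in these data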;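 note: peak over basal fluorescence ratio from a 100 s FLIPR kinetic read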
OX1R antag-2 = blocks the human orexin 1 receptor; inhibition, % at 6.6 µM; hit rate 1.8% among 330,000; O43613; OX1R-expressing cells, FRET antagonist read-out; in the data active = inhibition mostly above about 38%, no sharp cut-off; inactive = mostly below about 40%;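 note: 0% = agonist challenge alone and 100% = reference antagonist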
V1R ag counter = counter-screen for oxytocin receptor agonists: human V1a receptor agonists | activation, % at 3 µM | hit rate 0.25% among 320,000 | P37288 | CHO-V1R cells, Fluo-8 calcium fluorescence, agonist mode; 0% DMSO, 100% 3 nM vasopressin;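 active = activation above the mean activation of all tested compounds plus 3 SD, per screening run, cut at about 20% in these data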;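 note: signal is peak over basal fluorescence ratio across a 100 second FLIPR read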
Target sequence (P37288 whole entry, looked up): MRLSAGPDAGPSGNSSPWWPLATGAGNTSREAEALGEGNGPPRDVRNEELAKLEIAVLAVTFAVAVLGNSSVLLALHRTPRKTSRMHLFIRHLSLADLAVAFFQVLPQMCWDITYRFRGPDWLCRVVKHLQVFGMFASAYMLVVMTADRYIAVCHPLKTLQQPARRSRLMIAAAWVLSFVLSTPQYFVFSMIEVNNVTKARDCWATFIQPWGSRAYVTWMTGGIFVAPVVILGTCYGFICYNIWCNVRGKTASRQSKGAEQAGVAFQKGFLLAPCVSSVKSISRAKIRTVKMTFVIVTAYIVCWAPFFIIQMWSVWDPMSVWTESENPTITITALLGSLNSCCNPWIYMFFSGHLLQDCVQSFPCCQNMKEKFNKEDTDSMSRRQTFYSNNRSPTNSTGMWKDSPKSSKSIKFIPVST
OXTR potentiate = human OXTR potentiation; P30559; AID 2445; activation, % at 3 µM; hit rate 0.061% among 320,000; CHO-OTR cells, Fluo-8 calcium fluorescence, potentiator mode; 0% = oxytocin EC15, 100% = EC100;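 active = activation above that plate's cutoff, the mean activation of tested compounds plus 3 SD, cut at about 6.6% in these data, passing the limit was not always enough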;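 note: 100% uses oxytocin at 75 nM as the full agonist control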
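Measured by – Fluo-8 calcium dye fluorescence · Test system – human OTR in CHO cells · Dosing – one concentration, 3.0 µM compound · Controls – EC15 oxytocin alone as 0%, 75 nM oxytocin as 100% · Evaluation – normalized max/min fluorescence ratio, % activation · Timing – 6 min pre-incubation, 100 s read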
CHO parental Ca = counter-screen: ATP calcium response change in parental CHO cells; parental CHO-K1, ATP-induced calcium, Fluo-8 fluorescence; inhibition, % at 5.6 µM; hit rate 0.63% among 330,000; AID 463079;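 active = inhibition above that plate's mean sample inhibition plus 3 SD, cut at about 26% in these data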;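 note: 0% = ATP-challenged DMSO wells and 100% = DMSO wells without ATP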
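Assay system – parental CHO cells · Reagent – ATP stimulus · Detection – intracellular calcium via Fluo-8 no-wash fluorescent dye · Evaluation – percent inhibition of ATP-evoked calcium rise, normalized to controls · Controls – ATP wells versus no-ATP DMSO wells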
OXTR agonist cf = confirmation of human oxytocin receptor agonists | CHO-OTR cells, Fluo-8 calcium fluorescence, agonist | AID 434963 | hit rate 20% among 390 | shares compounds with OXTR agonist | activation, % at 3 µM;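 active = mean activation above about 20% derived from the earlier single-dose screen, limit read from the data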;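 note: peak over minimum fluorescence ratio per well during a 100 second FLIPR read; 0% = DMSO alone and 100% = oxytocin high control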
V1R ag counter 3x = counter-screen for oxytocin receptor agonists: V1a receptor agonists; activation, % at 3 µM; shares compounds with OXTR agonist; CHO-V1R cells, Fluo-8 calcium fluorescence, agonist; hit rate 10% among 390;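 active = mean activation over triplicate exceeds the hit threshold set in the earlier primary screen, cut at about 20% in these data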;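 note: peak over basal fluorescence ratio within a 100 second read; 0% = DMSO alone and 100% = 3 nM vasopressin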
OXTR pot cf = human OXTR potentiation, confirmation; AID 434985; shares compounds with OXTR potentiate; 180 tested, under 10 active; CHO-OTR cells, Fluo-8 calcium fluorescence; scaled from low-dose to maximal oxytocin; activation, % at 3 µM;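 active = mean percent activation over triplicates above a cutoff set from solvent-only control plates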;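 note: compounds tested in the presence of an EC15 dose of oxytocin; 0% = EC15 oxytocin with DMSO and 100% = EC100 oxytocin with DMSO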
OX1R Ca confirm = confirmation of human orexin 1 receptor antagonists; shares compounds with OX1R antag-1; CHO/OX1R cells, orexin A calcium Fluo-8 fluorescence; inhibition, % at 5 µM; hit rate 38% among 1,100; AID 492963; in the data active = inhibition above about 29%;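 note: 0% = agonist challenge alone and 100% = reference antagonist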
CHO Ca counter = signal in parental CHO cells, OX1R antagonist counter-screen; shares compounds with OX1R antag-1; parental CHO-K1, ATP-induced calcium, Fluo-8 fluorescence; inhibition, % at 5.6 µM; hit rate 9.3% among 1,100; AID 492965;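 active = inhibition above a per-plate limit, the mean inhibition of that plate's test compounds plus 3 SD, cut at about 25% in these data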;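 note: 0% = ATP challenge with DMSO and 100% = DMSO without ATP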
OX1R HTRF conf = confirmation of human orexin 1 receptor antagonists, HTRF format. shares compounds with OX1R antag-2. OX1R-expressing cells, HTRF antagonist assay. inhibition, % at 6.6 µM. hit rate 49% among 1,800; in the data active = inhibition above about 55%;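 note: CHO cells expressing OX1R stimulated with orexin A at about EC80; 0% = agonist challenge alone and 100% = reference antagonist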
CHO-K1 HTRF cnt = counter-screen: parental CHO-K1 HTRF response; shares compounds with OX1R antag-2; parental CHO-K1 cells, HTRF counterscreen; inhibition, % at 6.6 µM; hit rate 48% among 1,800; AID 493232; in the data active = inhibition above about 17%;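 note: 0% = agonist challenge with vehicle and 100% = vehicle alone without agonist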
Active calls of the source: *; x = no result shown.

SMILES	OX1R antag-1	OXTR agonist	OX1R antag-2	V1R ag counter	OXTR potentiate	CHO parental Ca	OXTR agonist cf	V1R ag counter 3x	others
CC1CCc2nn(CC(=O)NCc3ccco3)cc2C1 (stereo not given)	-11	-1	9	1	13*	-9	x	x	OXTR pot cf=-3
CC(=O)Nc1cc(C(F)(F)F)ccc1OCCOc1ccccc1	-16	-1	7	1	1	-10	x	x
CN(/N=C/c1ccc(-c2ccc([N+](=O)[O-])cc2)o1)c1ccccc1	60*	23*	28	18	-15	53*	96*	100*
O=C(Cn1c(=O)oc2cc(S(=O)(=O)N3CCCCCC3)ccc21)NC1CCCCCCC1	-5	0	12	2	-8	5	x	x
CNc1ccc(C(=O)OCC(=O)NC(=O)NC2CCCC2)cc1[N+](=O)[O-]	-6	-1	9	0	-7	-7	x	x
COc1ccc(N(CC(=O)Nc2cccc(N(C)S(C)(=O)=O)c2)S(=O)(=O)c2ccc(C)cc2)cc1	27	-1	28	0	-10	-4	x	x	OX1R Ca confirm=10;CHO Ca counter=1
Cc1nc(SCc2ccc(Cl)c(Cl)c2)ncc1C(=O)O	-15	3	23	5	-17	-8	x	x
COc1ccc(/C(C)=N/Nc2nc3ccccc3n3cnnc23)cc1OC	-4	-1	9	-2	-7	-4	x	x
CCCNC(=O)c1ccccc1NC(=O)c1ccccc1N(C)S(=O)(=O)c1ccccc1	-15	-1	44	0	0	-27	x	x
CN1CCS/C1=C/C=C1\SC(=S)N(CC(=O)O)C1=O	26	33*	104*	19	-7	20	31*	38*	OX1R Ca confirm=13;CHO Ca counter=19;OX1R HTRF conf=64*;CHO-K1 HTRF cnt=103*
CCOc1ccc(CCNC(=O)COC(=O)c2cc(OC)cc(OC)c2)cc1OCC	-30	-2	10	-1	9.8*	-17	x	x	OXTR pot cf=-3
Cc1ccsc1C(=O)N1CCCC(N(C)Cc2ccccc2)C1 (stereo not given)	38	-1	4	0	-3	-4	x	x	OX1R Ca confirm=-5;CHO Ca counter=-4
COc1ccc(CN(C)c2ccc(S(=O)(=O)N3CCN(C)CC3)cc2[N+](=O)[O-])cc1OC	46*	26*	24	11	-12	6	15	12	OX1R Ca confirm=3;CHO Ca counter=65*
Cc1ccc(OCCC(=O)OCC(=O)c2ccc3c(c2)NC(=O)CO3)cc1	35	11	-1	13	-11	12	x	x	OX1R Ca confirm=8;CHO Ca counter=-1
CC(=O)Nc1ccc(S(=O)(=O)N2CCSC2c2ccccc2Cl)cc1 (stereo not given)	26	2	39	8	-20	22	x	x	OX1R Ca confirm=7;CHO Ca counter=5
CC(C)(C)NC(=O)c1cc(C(C)(C)C)c(O)c(C(C)(C)C)c1	-12	-3	11	1	10*	-1	x	x	OXTR pot cf=-2
CN(/N=C/c1cc([N+](=O)[O-])ccc1O)c1ccccc1	50*	1	73*	0	-6	-17	x	x	OX1R Ca confirm=48*;CHO Ca counter=-14;OX1R HTRF conf=93*;CHO-K1 HTRF cnt=-4
Cc1ccccc1NC(=S)N1CCC(NC(=O)c2ccco2)CC1	-3	0	1	0	-3	11	x	x
CC(C)(C)N(NC(=O)Nc1ccc(Cl)c(Cl)c1)C(=O)c1ccccc1	73*	20*	20	8	-27	29	10	10	OX1R Ca confirm=8;CHO Ca counter=10
O=C(/C=C/c1cccs1)Nc1ccc([N+](=O)[O-])cc1	-30	1	13	3	-13	-11	x	x
CC(C)(C)c1cc(C(=O)CCN2CCOCC2)cc(C(C)(C)C)c1O	37	0	2	2	-10	22	x	x	OX1R Ca confirm=-3;CHO Ca counter=-19
COc1ccc(CN(CC(O)COCc2ccccc2)S(=O)(=O)c2ccccc2Br)cc1OC (stereo not given)	55*	x	46*	x	x	-11	x	x	OX1R Ca confirm=21;CHO Ca counter=-16;OX1R HTRF conf=68*;CHO-K1 HTRF cnt=-2
CCC(C)NS(=O)(=O)c1ccc(F)c(C(=O)Nc2c(F)cc(F)cc2Br)c1 (stereo not given)	-17	-1	7	1	-9	-16	x	x
O=C(c1ccc(S(=O)(=O)Nc2ccc(F)cc2)cc1)N1CCN(c2ccccn2)CC1	34	21*	52	13	-16	16	14	12	OX1R Ca confirm=49*;CHO Ca counter=14
CC(C)N(CCc1ccncc1)C(=S)Nc1ccc(F)c(Cl)c1	31	7	1	7	-27	9	x	x	OX1R Ca confirm=7;CHO Ca counter=-2
SMILES	OX1R antag-1	OXTR agonist	OX1R antag-2	V1R ag counter	OXTR potentiate	CHO parental Ca	OXTR agonist cf	V1R ag counter 3x	others
Cc1ccc(NC2CCCN(C(=O)CN3C(=O)c4ccccc4C3=O)C2)cc1C (stereo not given)	-40	0	4	0	2	-25	x	x
C=CCN1C=CC(=CC=C(C#N)C#N)C=C1	18	23*	39	19	-6	12	25*	30*
COc1ccc(C(=O)/C(C#N)=N/Nc2ccc([N+](=O)[O-])cc2)cc1	31	20*	56	10	-29	23	9	8	OX1R Ca confirm=17;CHO Ca counter=55*
CCOc1ccccc1NC(=O)c1cccc(NC(=O)CC(c2ccccc2)c2ccccc2)c1	-57	3	-28	2	26*	-27	x	x	OXTR pot cf=9.7*
COC(=O)C1=C(C)N(Cc2ccccc2)C(=NCc2ccccc2)N[C@H]1c1cccc(F)c1	29	20*	22	9	-10	14	9	5	OX1R Ca confirm=33*;CHO Ca counter=7
CCOc1ccc(C(=O)Nc2nnc(SCC(=O)NCC3CCCO3)s2)cc1OCC (stereo not given)	-4	1	3	1	11*	4	x	x	OXTR pot cf=0
CCCCNC(=O)CCCn1c(=S)[nH]c2cc3c(cc2c1=O)OCO3	-12	22*	6	-2	-2	-9	-1	0
CCOC(=O)c1ccc(S(=O)(=O)N2CCNCC2)cc1	-5	1	3	6	13*	-1	x	x	OXTR pot cf=-4
